Source: PubChem
APJ antagonist: blocks the human apelin receptor APJ. CHO-K1 APJ beta-arrestin complementation, luminescence. inhibition, % at 20 µM. hit rate 0.32% among 330,000. AID 2521;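 active = inhibition above about 40% at 20 µM, limit read from the data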;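 note: cells challenged with 10 nM apelin-13 agonist together with compound; plate controls were apelin-13 plus DMSO wells for no effect and DMSO wells lacking apelin-13 for full effect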
CXCR6 inh: blocks human CXCR6 beta-arrestin recruitment; CHO-K1 PathHunter CXCR6 beta-arrestin, luminescence; inhibition, % at 20 µM; hit rate 0.36% among 360,000; in the data active = inhibition above about 34%, passing the limit was not always enough;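 note: antagonist mode with CXCL16 agonist at 10 nM final; 0% = 10 nM CXCL16 with DMSO and 100% = unstimulated wells without agonist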
HTR2A ag: mouse HTR2A agonism via beta-arrestin recruitment; P35363; CHO-K1 mHTR2A beta-arrestin complementation, luminescence; percent of 30 µM serotonin response; activation, % at 7.6 µM; hit rate 0.66% among 360,000; AID 624169;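 active = activation above a run cutoff, the mean activation of all tested compounds plus 3 SD, cut at about 14% in these data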;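 note: 0% = plate median of compound wells and 100% = 30 µM serotonin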
EBI2 block: EBI2 (human) antagonism. P32249. EBI2 beta-arrestin recruitment, luminescence, 7a,25-OHC stimulated. inhibition, % at 5 µM. hit rate 0.81% among 360,000. AID 651636; in the data active = inhibition above about 38%;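 note: enzyme fragment complementation signal reports receptor beta-arrestin coupling in cells; 0% = agonist plus DMSO wells and 100% = wells without agonist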
Target sequence (P32249 whole entry, looked up, the tested form may be a part): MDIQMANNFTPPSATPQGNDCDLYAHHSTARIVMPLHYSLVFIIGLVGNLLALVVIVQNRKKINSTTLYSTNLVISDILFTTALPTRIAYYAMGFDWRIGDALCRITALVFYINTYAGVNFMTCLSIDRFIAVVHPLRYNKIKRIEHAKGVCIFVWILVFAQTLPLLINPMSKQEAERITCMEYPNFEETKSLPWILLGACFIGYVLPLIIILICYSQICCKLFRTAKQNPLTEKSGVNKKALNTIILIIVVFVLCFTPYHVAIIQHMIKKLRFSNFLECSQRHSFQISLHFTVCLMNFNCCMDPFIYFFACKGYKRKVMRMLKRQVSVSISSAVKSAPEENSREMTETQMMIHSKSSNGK
CCR6 antag: antagonists of human CCR6 receptor; P51684; CHO-K1 CCR6 PathHunter beta-arrestin, luminescence, CCL20-stimulated; inhibition, % at 20 µM; hit rate 0.49% among 340,000; AID 493098;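 active = compounds whose inhibition of the agonist-driven luminescence signal at 20 µM reaches about 50%, limit read from the data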;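 note: cells stimulated with CCL20 at 14 nM final; plate controls were DMSO with CCL20 for no effect and DMSO without agonist for full effect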
Target sequence (P51684 whole entry, looked up): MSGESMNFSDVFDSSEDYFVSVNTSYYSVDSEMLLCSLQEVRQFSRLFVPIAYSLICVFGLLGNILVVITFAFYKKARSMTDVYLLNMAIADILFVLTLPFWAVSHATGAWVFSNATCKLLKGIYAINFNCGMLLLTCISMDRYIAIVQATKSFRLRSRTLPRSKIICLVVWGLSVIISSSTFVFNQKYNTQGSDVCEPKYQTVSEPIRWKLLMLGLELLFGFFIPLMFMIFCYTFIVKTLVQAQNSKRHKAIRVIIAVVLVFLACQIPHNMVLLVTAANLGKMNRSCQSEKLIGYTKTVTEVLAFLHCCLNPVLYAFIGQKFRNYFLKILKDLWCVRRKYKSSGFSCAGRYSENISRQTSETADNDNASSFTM
APJ agonist: agonists of human APJ apelin receptor | P35414 | CHO-K1 APJ PathHunter beta-arrestin, luminescence; 0% DMSO wells, 100% apelin | activation, % at 20 µM | hit rate 0.11% among 330,000 | AID 2520;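 active = activation more than six SD over the plate average, tested at 20 µM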;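 note: 0% = DMSO alone and 100% = apelin-13 at 10 nM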
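Test system – PathHunter CHO-K1 APJ (AGTRL-1) beta-arrestin reporter cells · Input – 1000 cells/well · Compound – single test compound dose, 20 µM final, 1% DMSO · Times – compound stimulation 90 min at 25 °C, detection 60 min · Technique – beta-gal luminescence · Read-out basis – APJ–arrestin association signal · Control set – negative DMSO alone, positive Apelin-13 at 10 nM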
EBI2 antag conf: EBI2 (human) antagonism, single concentration confirmation; shares compounds with EBI2 block; EBI2 beta-arrestin luminescence, 7a,25-OHC antagonism; inhibition, % at 5 µM; hit rate 29% among 2,400; AID 651997;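 active = inhibition of at least 50%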
EBI2 ag: EBI2 agonism counter-screen. shares compounds with EBI2 block. EBI2-expressing cells, agonist mode, luminescence, 60 min; 0% vehicle, 100% 7α,25-dihydroxycholesterol control. activation, % at 5 µM. 2,400 tested, under 10 active;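 active = activation of at least 50%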
bGal counter: counter-screen for EBI2 antagonists: E. coli beta-galactosidase inhibition. shares compounds with EBI2 block. purified beta-galactosidase, luminescent Galacton Star, 15 min. inhibition, % at 5 µM. hit rate 1% among 2,400. AID 652176;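 active = replicate-average signal at least 3 plate SD below neutral wells, shown as high inhibition, flagging enzyme-inhibiting false positives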;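 note: 0% = DMSO wells with enzyme and 100% = wells lacking enzyme; higher means stronger loss of beta-gal luminescence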
Numbers without * were called inactive; nt = no result given. Most compounds without a hit are left out; they make up all but 2.1% or so of the library.

SMILES	APJ antagonist	CXCR6 inh	HTR2A ag	EBI2 block	CCR6 antag	APJ agonist	EBI2 antag conf	EBI2 ag	bGal counter
CCOc1ccc(CCNC(=O)c2ccc(CS(=O)Cc3ccc(Cl)cc3)o2)cc1 (configuration not stated)	10.1	-2.9	-0.8	46.2*	16.9	0.0	28.2	1.3	1.6
Cc1c(C(=O)N2CCCCC2)c(S(=O)(=O)NCc2ccc(Cl)cc2)c(C)n1C	-21.4	10.8	-0.1	-4.8	1.1	4.5	nt	nt	nt
CCN(CC(=O)NCc1ccc(F)cc1)S(=O)(=O)c1ccc(C)cc1	-7.9	0.0	-1.4	-4.8	-1.4	-2.5	nt	nt	nt
Cc1ccc(C(=O)NCCOc2ccc(Cl)cc2)cc1	4.8	2.4	-4.0	51.0*	4.9	-4.7	22.4	-1.4	-8.4
Cc1ccc(SCC(=O)N2CCN(c3ccccn3)CC2)cc1	-9.7	0.8	1.7	73.0*	-0.3	-2.0	50.2*	2.7	4.0
Cc1cc([N+](=O)[O-])nn1CC(=O)N/N=C/c1ccc(O)cc1O	4.9	-2.1	3.2	-13.4	15.3	0.2	nt	nt	nt
Cc1ccc(Nc2nc(-c3cccnc3)cs2)cc1C	-29.1	-4.2	1.4	48.9*	8.3	1.5	56.1*	2.0	1.8
Cc1nc(CS(=O)(=O)c2ccccc2)cc(Sc2ccccc2Cl)n1	22.3	-2.8	1.2	43.1	-8.0	-3.4	nt	nt	nt
Nc1cc(=O)[nH]c(SCC(=O)Nc2cc(Cl)cc(Cl)c2)n1	-5.3	7.0	1.8	11.3	-1.4	-2.7	nt	nt	nt
COc1ccc(N2CCN(C(=O)CSc3ccc(C)cc3)CC2)cc1	2.6	3.7	1.4	63.6*	5.4	-2.5	58.4*	0.7	2.9
Cc1nc(N2CCN(C(=O)COc3ccccc3)CC2)c2c(C)c(C)sc2n1	6.9	-8.5	0.9	50.8*	7.2	2.3	28.1	-1.2	-5.7
CSc1ccc(CCNC(=O)c2cccc3c2C(=O)N(C2CCCCC2)C3)cc1	17.4	5.7	-6.0	1.6	27.7	-2.8	nt	nt	nt
Fc1ccc(Nc2ccc(-c3ccc(F)cc3)nn2)cc1	-14.4	-1.2	2.1	59.9*	8.1	-1.9	28.1	-1.3	-7.5
Cc1cccc(OCC(=O)Nc2ccccc2N2CCCCC2)c1	9.7	2.7	1.7	52.5*	26.6	-2.9	14.1	-1.2	-8.9
O=C(c1ccccc1)c1coc2c1C(=O)c1ccccc1C2=O	-36.3	-5.4	2.2	-6.2	4.4	9.3	nt	nt	nt
O=[N+]([O-])c1ccc(N2CCN(C(=S)NCc3ccc(Cl)cc3)CC2)cc1	-6.8	14.1	-7.4	51.9*	11.1	-1.9	32.5	1.8	9.2
COc1ccc(N2CCN(Cc3cc(=O)oc4ccc(Cl)cc34)CC2)cc1	-2.1	-0.5	2.4	16.7	6.4	10.3	nt	nt	nt
O=C(c1cc2cc(Cl)ccc2[nH]1)N1CCN(c2ccccc2F)CC1	-8.9	0.8	-1.3	85.2*	-10.7	-1.1	73.1*	0.7	7.4
CCOc1ccc(NC(=O)c2ccncc2)cc1	-9.5	-4.9	1.2	-1.8	-17.7	-4.0	nt	nt	nt
CC(C)(C)c1ccc(Cn2cnc(-c3ccc([N+](=O)[O-])cc3)c2)cc1	-10.5	3.5	0.8	50.6*	14.1	-2.3	23.3	0.6	5.7
CCOc1cc(CNc2ccccc2)cc(Br)c1OCc1ccc(F)cc1	-6.7	10.9	0.2	48.6*	17.4	-1.4	13.9	0.3	3.4
Cc1cc(C)n2[nH]c(=O)cc2n1	nt	-2.0	-3.1	-10.9	nt	nt	nt	nt	nt
Cc1ccc(S(=O)(=O)Nc2ccc(-n3cnnn3)cc2)c(C)c1	-3.8	3.3	-5.2	-2.6	2.7	-5.1	nt	nt	nt
Cc1ccc(S(=O)(=O)N(C)C)cc1NC(=O)c1cncc(Br)c1	8.4	8.0	5.7	-3.2	4.1	-2.5	nt	nt	nt
Cc1ccc(C(=O)N/C(=C/c2ccc(-c3cccc([N+](=O)[O-])c3)o2)C(=O)NC(C)(C)C)cc1	5.4	-5.8	12.2	-6.2	-13.5	3.1	nt	nt	nt
SMILES	APJ antagonist	CXCR6 inh	HTR2A ag	EBI2 block	CCR6 antag	APJ agonist	EBI2 antag conf	EBI2 ag	bGal counter
Cc1ccc(Sc2cc(NCCCO)c([N+](=O)[O-])c3nonc23)cc1	7.0	13.0	0.3	53.1*	21.5	-2.8	7.9	-1.4	-13.9
Cc1ccc(Oc2ncc(-c3ccc(Cl)cc3)cn2)cc1	-12.6	-10.0	1.6	90.0*	5.3	1.1	58.2*	-0.6	-8.6
O=C(COc1ccccc1)N1CCN(c2ccc([N+](=O)[O-])c(N3CCCCC3)c2)CC1	2.0	1.4	0.5	50.2*	19.0	-3.4	20.4	0.3	11.6
CCc1ccc(NC(=O)c2ccc(F)c(S(=O)(=O)N(CC)c3ccccc3)c2)cc1	-7.0	1.9	4.7	44.7*	20.7	1.6	37.8	-1.2	-22.2
Cc1cccc(N2CCN(C(=O)/C=C/c3cccs3)CC2)c1C	14.3	2.0	-0.2	84.9*	9.2	-3.6	57.5*	-0.7	-13.0
CCOC(=O)N1CCN(C(=O)CNC(=O)c2ccc(Cl)cc2)CC1	-0.8	-11.5	-5.7	2.3	-11.1	-3.4	nt	nt	nt
CC(=O)Nc1sc(N/N=C\c2ccc(O)cc2)nc1-c1cccs1	-17.8	4.4	-4.4	2.9	22.9	-5.5	nt	nt	nt
CCOC(=O)c1cc(-c2ccccc2)sc1N	5.9	1.4	-2.9	45.6*	8.0	-9.2	58.8*	2.8	-1.4
CC(=O)NCc1ccc(C(=O)CN2C(=O)NC3(CCCCC3C)C2=O)s1 (configuration not stated)	13.3	-8.0	1.1	-5.2	7.7	-4.5	nt	nt	nt
O=C(Nc1ccc2ccccc2c1)c1cnccn1	-3.8	-1.5	-0.4	-9.6	10.7	-0.4	nt	nt	nt
CC(C)CCNc1nnnc2c1sc1nc(N3CCOCC3)c3c(c12)CC(C)(C)SC3	11.8	10.0	-6.7	51.9*	1.0	-2.4	42.8	-1.7	-3.5
COCCNC(=O)C1(C)CCCN(Cc2ccc(Cl)nc2)C1 (configuration not stated)	nt	7.8	0.2	-4.2	nt	nt	nt	nt	nt
CCOC(=O)c1ccccc1NC(=O)CSc1nnc(Cc2cccn2C)n1-c1ccc(C)cc1	2.9	-4.9	3.3	54.4*	16.0	-2.4	29.1	-0.7	-10.2
CCc1ccc(OCCNC(=O)c2ccc(S(=O)(=O)N(C)C)cc2)cc1	0.8	-6.2	2.4	63.7*	-0.9	-4.0	40.8	-0.7	-9.2
Cc1cc(OCC(=O)N(C)C2CCCCC2)ccc1Cl	-2.3	8.5	-2.0	73.6*	19.4	-2.5	34.7	0.9	-12.1
